# Assays:
# Plasmodium falciparum [1] = experiment: Antimalarial activity against drug-sensitive Plasmodium falciparum 3D7 assessed as [3H]hypoxanthine incorporation by scintillation counting; type: functional, organism-based
# [2] = Cytotoxicity against human MCF7 cells after 48 hrs by MTT assay; type: cell-based
# Plasmodium falciparum [3] = experiment: Antimalarial activity against chloroquine-resistant Plasmodium falciparum FcB1 assessed as [3H]hypoxanthine incorporation after 48 hrs by beta-counter; type: functional, organism-based; details: FcB1/Columbia
# Method in brief: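 Primary assay (Toulouse) on FcB1 cultured in RPMI with 25 mM HEPES and 10% human serum, O RBCs. Serial dilutions in triplicate, 2% parasitaemia, 2% haematocrit, 48 h at 37 °C, 5% CO2. [3H]-hypoxanthine added at 24 h, freeze-thaw harvest, β-counting. IC50 by linear regression on the linear segment of the semilog inhibition curve. Three independent repeats.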
# Plasmodium falciparum [4] = experiment: Antimalarial activity against Plasmodium falciparum K1 assessed as [3H]hypoxanthine incorporation by scintillation counting; type: functional, organism-based
# Plasmodium falciparum [5] = experiment: Resistance index, ratio of IC50 for chloroquine-resistant Plasmodium falciparum K1 to IC50 for drug-sensitive Plasmodium falciparum 3D7; type: functional
# Plasmodium falciparum [6] = experiment: Resistance index, ratio of IC50 for chloroquine-resistant Plasmodium falciparum FcB1 to IC50 for drug-sensitive Plasmodium falciparum 3D7; type: functional
# [7] = Selectivity index, ratio of CC50 for human MCF7 cells to IC50 for chloroquine-resistant Plasmodium falciparum FcB1; type: functional
# Method in brief: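 XTT 0.5 mg/mL added for 180 min, formazan read at 450 nm, value taken from dose–response curves, two experiments in triplicate. This CC50 is divided by the FcB1 IC50 to give the index.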
# [8] = Selectivity index, ratio of CC50 for human KB cells to IC50 for drug-sensitive Plasmodium falciparum 3D7; type: functional
# Method in brief: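 The 3D7 value came from [3H]hypoxanthine incorporation: synchronized culture at 0.5% parasitaemia, 2.5% hematocrit, Albumax-supplemented medium, 2-fold dilutions from 100 to 0.05 μM in triplicate, label added at 24 h and harvested at 48 h.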
# [9] = Cytotoxicity against human KB cells after 72 hrs by alamar blue assay; type: cell-based
# Method in brief: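 KB cells were seeded at 4×10^4 cells/mL in RPMI 1640 with 10% heat-inactivated FCS and left 24 h at 37 °C, 5% CO2. A dilution series was added in triplicate for 72 h, then AlamarBlue for 2–4 h. Fluorescence was read at ex 530/em 585 nm, with podophyllotoxin as positive control and values from curve fitting.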
Compound,IC50 (Plasmodium falciparum [1]) [µM],CC50 at 48 h [2] [µM],IC50 (Plasmodium falciparum [3]) [µM],IC50 (Plasmodium falciparum [4]) [µM],Ratio IC50 (Plasmodium falciparum [5]),Ratio IC50 (Plasmodium falciparum [6]),Ratio CC50/IC50 [7],Ratio CC50/IC50 [8],CC50 at 72 h [9] [µM]
O=C1C(c2ccc(Oc3ccccc3)cc2)=[N+]([O-])c2ccccc21,0.148,11.1,0.264,0.06,0.4,1.8,42,–,–
COc1ccc2c(c1)C(=O)C(c1ccccc1)=[N+]2[O-],–,13.4,0.184,–,–,–,73,–,–
O=C1C(c2ccc(C(F)(F)F)cc2)=[N+]([O-])c2ccccc21,–,34.3,1.17,–,–,–,29,–,–
COc1ccc2c(c1)C(=O)C(c1ccc(Oc3ccccc3)cc1)=[N+]2[O-],0.037,7.7,0.193,< 0.0015,<0.04,5.2,40,151,5.6
CCCC1=[N+]([O-])c2ccccc2C1=O,–,26.4,12.2,–,–,–,2,–,–
O=C1C(c2ccc(Oc3ccccc3)cc2)=[N+]([O-])c2cc3c(cc21)OCO3,0.285,12.2,0.165,0.138,0.5,0.6,74,–,–
O=C1C(c2ccc(CO)cc2)=[N+]([O-])c2ccccc21,–,39.5,3.95,–,–,–,10,–,–
COc1ccc2c(c1)C(=O)C(c1ccc(C)c(C)c1)=[N+]2[O-],0.142,26,0.037,0.178,1.2,0.3,702.7,980,148
COc1ccc2c(c1)[N+]([O-])=C(c1ccc(Cl)cc1)C2=O,–,10.4,0.15,–,–,–,69,–,–
CCN(CC)c1ccc(C2=[N+]([O-])c3ccc(OC)cc3C2=O)cc1,–,17.6,0.131,–,–,–,134,–,–
O=C1C(c2ccc(Oc3ccccc3)cc2)=[N+]([O-])c2cc(OCc3ccccc3)ccc21,–,2.2,0.665,–,–,–,3.2,–,–
COc1ccc2c(c1)C(=O)C(c1ccc(-c3ccc(Cl)cc3)cc1)=[N+]2[O-],–,12.1,0.63,–,–,–,19,–,–
COC(=O)c1ccc2c(c1)[N+]([O-])=C(c1ccc(OC)cc1)C2=O,–,40.2,0.206,–,–,–,194.9,–,–
COc1ccc2c(c1)C(=O)C(c1cccc(Cl)c1)=[N+]2[O-],0.139,5.2,0.021,0.096,0.7,0.2,248,688,64
O=C1C(c2ccccc2)=[N+]([O-])c2cc3c(cc21)OCO3,–,–,12.7,–,–,–,–,–,–
O=C1C(c2ccc(Cl)c(Cl)c2)=[N+]([O-])c2cc3c(cc21)OCO3,–,7.4,0.195,–,–,–,38.1,–,–
COc1ccc(C2=[N+]([O-])c3cc(Cl)ccc3C2=O)cc1,–,22.2,0.191,–,–,–,116.5,–,–
COc1ccc(C2=[N+]([O-])c3cc(C)ccc3C2=O)cc1,–,14.9,0.198,–,–,–,75,–,–
COc1ccc2c(c1)C(=O)C(c1ccc(C(F)(F)F)cc1)=[N+]2[O-],< 0.0005,11.7,0.043,0.0019,3.8,86,273,>220,110
COc1ccc2cc(C3=[N+]([O-])c4ccccc4C3=O)ccc2c1,–,15.3,–,–,–,–,–,2589,233
COc1ccc(C2=[N+]([O-])c3ccc(OC)cc3C2=O)c(C)c1,–,0.3,1.04,–,–,–,0.3,–,–
COc1ccc2c(c1)C(=O)C(c1ccsc1)=[N+]2[O-],–,12.3,0.27,–,–,–,45.5,–,–
COc1ccc2c(c1)C(=O)C(c1ccc(OC)c(C)c1)=[N+]2[O-],–,> 33.6,0.044,–,–,–,>764,–,–
COc1ccc2c(c1)C(=O)C(c1ccc(C(C)(C)C)cc1)=[N+]2[O-],–,11,0.204,–,–,–,53.9,–,–
COc1ccc2cc(C3=[N+]([O-])c4cc(OCc5ccccc5)ccc4C3=O)ccc2c1,–,–,0.73,–,–,–,–,–,–
O=C1C(c2ccc(Cl)c(C(F)(F)F)c2)=[N+]([O-])c2ccccc21,–,2,1.04,–,–,–,1.9,–,–

# From ChEMBL document CHEMBL1156797, “Synthesis and antiplasmodial activity of new indolone N-oxide derivatives” (J Med Chem, 2010)
